# Measured values from different studies.
# Each line is one published result; the experiments were not run side by side.
# Read-out: cell growth or viability
Compound,cell line,technique,concentration,time,quantity,result
NCC(=O)Nc1ccccc1/N=c1\cc(-c2ccc3c(c2)OCO3)oc2ccccc12,MDA-MB-468,CCK-8,1 µM,,inhibition,3.86%
CCN(Cc1ccc(F)cc1F)c1ccc(CO)c(Cl)c1,RBE,ATP luminescence,46 µM,72 h,inhibition,82%
COC(=O)CNC(=O)C(=O)OC,HBL1,ATP luminescence,0.5 µM,5 days,viability,113%
COc1ncccc1Cn1nc(-c2ccc(CO)o2)c2ccccc21,RBE,ATP luminescence,,,IC50,229 nM
O=C(/C=C/c1cccc(C(=O)NO)c1)NO,HBL1,ATP luminescence,0.1 µM,5 days,viability,119%
NCC(=O)Nc1ccccc1/N=c1\cc(-c2ccc3c(c2)OCCO3)oc2cc(F)ccc12,MDA-MB-468,CCK-8,1 µM,,inhibition,11.8%
OCc1coc(-c2nn(Cc3ccccc3)c3ccccc23)n1,RBE,ATP luminescence,46 µM,72 h,inhibition,32%
O=C(CCCCCCSc1ccc2ccccc2c1)NO,HBL1,ATP luminescence,0.5 µM,5 days,viability,113%
NC(=O)c1ccc(-c2nc3ccc4[nH]ncc4c3c3c2CCCC3)cc1,MV4-11,resazurin,,72 h,GI50,57 nM
O=C(Nc1ccccc1/N=c1\cc(-c2ccc3c(c2)OCCO3)oc2cc(F)ccc12)N1CCOCC1,MDA-MB-468,CCK-8,1 µM,,inhibition,-2.71%
Cc1n[nH]c2ccc3nc(-c4ccc(C(=O)NCCN(C)C)cc4)c4c(c3c12)CCC(F)(F)C4,MV4-11,resazurin,,72 h,GI50,132 nM
CC(=O)OC[C@H]1O[C@@H](n2cnc(N)nc2=O)[C@H](OC(C)=O)[C@@H]1OC(C)=O,HBL1,ATP luminescence,1 µM,5 days,viability,94.3%
NCCC(=O)Nc1ccccc1/N=c1\cc(-c2ccc3c(c2)OCCO3)oc2cc(F)ccc12,MDA-MB-468,CCK-8,1 µM,,inhibition,31.2%
CCN(Cc1ccc(C)cc1)c1ccc(CO)c(Cl)c1,RBE,ATP luminescence,46 µM,72 h,inhibition,95%
C[C@H](N)C(=O)Nc1ccccc1/N=c1\cc(-c2ccc3c(c2)OCCO3)oc2cc(F)ccc12,MDA-MB-468,CCK-8,1 µM,,inhibition,12.8%
Cc1n[nH]c2ccc3nc(-c4ccc(C(=O)N(C)CCN(C)C)cc4)c4c(c3c12)CCCCC4,MV4-11,resazurin,,72 h,GI50,522 nM
OCc1ccc(-c2nn(Cc3ccccc3)c3ccc(F)cc23)o1,RBE,ATP luminescence,,,IC50,977 nM
CN(C)CCN(C)C(=O)c1ccc(-c2nc3ccc4[nH]ncc4c3c3c2CCCCC3)nc1,MV4-11,resazurin,,72 h,GI50,1200 nM
CCN(Cc1ccccc1C)c1ccc(CO)c(Cl)c1,RBE,ATP luminescence,46 µM,72 h,inhibition,87%
COCCCNC(=O)c1ccc(-c2nc3ccc4[nH]ncc4c3c3c2CCCC3)cc1,MV4-11,resazurin,,72 h,GI50,2900 nM
COc1ccc2/c(=N/c3ccccc3NC(=O)[C@H](C)N)cc(-c3ccc4c(c3)OCCO4)oc2c1,MDA-MB-468,CCK-8,1 µM,,inhibition,13.4%
OCC1CCC(c2nn(Cc3ccccc3)c3ccccc23)O1 (stereo not shown),RBE,ATP luminescence,46 µM,72 h,inhibition,13%
CN1CCN(C(=O)c2ccc(-c3nc4ccc5[nH]ncc5c4c4c3CCCC4)cc2)CC1,MV4-11,resazurin,,72 h,GI50,1300 nM
OCc1ccc(-c2nn(Cc3ccccc3)c3ccccc23)s1,RBE,ATP luminescence,46 µM,72 h,inhibition,30%
O=C(NCCCN1CCOCC1)c1ccc(-c2nc3ccc4[nH]ncc4c3c3c2CCCC3)cc1,MV4-11,resazurin,,72 h,GI50,413 nM
NCC(=O)Nc1ccccc1/N=c1\cc(-c2ccc3c(c2)OCO3)oc2c([N+](=O)[O-])cccc12,MDA-MB-468,CCK-8,1 µM,,inhibition,5.28%
O=C(NC1CCCCC1)c1ccc(-c2nc3ccc4[nH]ncc4c3c3c2CCCC3)cc1,MV4-11,resazurin,,72 h,GI50,4300 nM
NCC(=O)Nc1ccccc1/N=c1\cc(-c2ccc3c(c2)OCCO3)oc2ccccc12,MDA-MB-468,CCK-8,1 µM,,inhibition,4.61%
